Sampled rows, rich in hits. Any-hit rate of the full collection: about 2%.
EBI2 antag: EBI2 (human) antagonism; EBI2 beta-arrestin recruitment, luminescence, 7a,25-OHC stimulated; inhibition, % at 5 µM; 0.81% of 360,000 active; in the data active = inhibition above about 38%;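 note: enzyme fragment complementation signal reports receptor beta-arrestin coupling in cells; 0% = agonist plus DMSO wells and 100% = wells without agonist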
Target sequence (P32249 whole entry, looked up, the tested form may be a part): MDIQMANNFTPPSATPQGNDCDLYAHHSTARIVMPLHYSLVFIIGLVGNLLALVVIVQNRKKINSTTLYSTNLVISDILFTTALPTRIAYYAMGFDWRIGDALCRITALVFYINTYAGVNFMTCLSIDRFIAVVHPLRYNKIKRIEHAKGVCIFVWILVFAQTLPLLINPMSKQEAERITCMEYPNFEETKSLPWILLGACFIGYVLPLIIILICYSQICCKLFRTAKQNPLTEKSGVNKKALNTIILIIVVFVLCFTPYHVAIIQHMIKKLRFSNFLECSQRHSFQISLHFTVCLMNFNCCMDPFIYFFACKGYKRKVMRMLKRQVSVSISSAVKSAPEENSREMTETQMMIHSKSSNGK
GAA850 FXN act: frataxin GAA850 promoter activation; HEK293 lucGAA850 FXN promoter luciferase reporter, 24 h; percent of 10 µM SAHA response; activation, % at 6 µM; 0.56% of 360,000 active; AID 540364;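 active = activation above the average of all compounds screened plus 3 SD, cutoff fixed separately per campaign, cut at about 7.5% in these data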;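 note: 0% = DMSO wells and 100% = 10 µM SAHA wells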
CXCR6 inh: blocks human CXCR6 beta-arrestin recruitment; O00574; CHO-K1 PathHunter CXCR6 beta-arrestin, luminescence; inhibition, % at 20 µM; 0.36% of 360,000 active; in the data active = inhibition above about 34%, passing the limit was not always enough;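 note: antagonist mode with CXCL16 agonist at 10 nM final; 0% = 10 nM CXCL16 with DMSO and 100% = unstimulated wells without agonist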
APJ ag: activates the human apelin receptor APJ | activation, % at 20 µM | P35414 | CHO-K1 APJ PathHunter beta-arrestin, luminescence; 0% DMSO wells, 100% apelin | AID 2520 | 0.11% of 330,000 active;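 active = activation more than six SD over the plate average, tested at 20 µM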;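 note: 0% = DMSO alone and 100% = apelin-13 at 10 nM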
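Material: engineered CHO-K1 APJ arrestin reporter cells; amount: 1000 CHO-K1 reporter cells seeded per well; incubation: compound stimulation 90 min at 25 °C, detection 60 min; signal: luminescent beta-gal fragment complementation, chemiluminescent substrate; read-out basis: APJ agonist activity; controls: DMSO-only wells as negative, 10 nM Apelin-13 as positive control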
CCR6 antagonist: blocks CCL20-driven beta-arrestin recruitment at human CCR6. inhibition, % at 20 µM. 0.49% of 340,000 active. CHO-K1 CCR6 PathHunter beta-arrestin, luminescence, CCL20-stimulated. P51684;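 active = compounds whose inhibition of the agonist-driven luminescence signal at 20 µM reaches about 50%, limit read from the data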;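 note: cells stimulated with CCL20 at 14 nM final; plate controls were DMSO with CCL20 for no effect and DMSO without agonist for full effect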
APJ antag: blocks the human apelin receptor APJ; P35414; CHO-K1 APJ beta-arrestin complementation, luminescence; inhibition, % at 20 µM; 0.32% of 330,000 active;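 active = inhibition above about 40% at 20 µM, limit read from the data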;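 note: cells challenged with 10 nM apelin-13 agonist together with compound; plate controls were apelin-13 plus DMSO wells for no effect and DMSO wells lacking apelin-13 for full effect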
GAA30 counter: counter-screen for GAA850 frataxin promoter activators: GAA30 promoter activation; AID 588350; 66% of 1,900 active; HEK293 lucGAA30 FXN promoter luciferase, 24 h; DMSO = 0%, 5 µM ipriflavone = 100%; activation, % at 6 µM; shares compounds with GAA850 FXN act;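 active = mean activation above the mean of solvent-only control wells plus 3 SD, cut at about 22% in these data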;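 note: counterscreen of GAA850 promoter hits where activity marks nonselective or luminescence artifacts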
FXN GAA850 conf: GAA850 FXN promoter activation confirmation | shares compounds with GAA850 FXN act | HEK293 lucGAA850 FXN promoter luciferase reporter, 24 h; 100% = activation by SAHA | activation, % at 6 µM | 86% of 1,900 active | AID 588351;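 active = mean activation above a set limit taken from the primary screen, cut at about 8% in these data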;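 note: 0% = DMSO wells and 100% = 10 µM SAHA wells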
Numbers without * were called inactive; x = not tested or not shown.

SMILES	EBI2 antag	GAA850 FXN act	CXCR6 inh	APJ ag	CCR6 antagonist	APJ antag	GAA30 counter	FXN GAA850 conf
COc1cccc(CNC(=O)[C@@H]2CCCN2C(=O)[C@@H]2CCCN2C(=O)c2cccc3ccccc23)c1	-5	x	-6	x	x	x	x	x
C=C1[C@@H](OC(C)=O)C=C[C@@]2(C)C=CC(=O)[C@@](C)(OC(C)=O)[C@@H]2[C@@H](OC(C)=O)[C@]2(O)[C@@H](C)C(=O)O[C@H]2[C@H]1Cl	-10	-2	1	x	x	x	x	x
O=C(N/N=C/C(Br)=C/c1ccccc1)c1cc(-c2ccco2)[nH]n1	2	8.3*	13	-3	4	-3	4	13*
COC(=O)[C@]1(C)N[C@H](CN(C)C(=O)Nc2ccc(Cl)cc2)[C@@H]2C(=O)N(Cc3ccccc3)C(=O)[C@@H]21	-1	18*	1	-1	5	0	24*	13*
CCN(Cc1ccc(OC)c(F)c1)C(C)C(=O)Nc1ccc(S(=O)(=O)N2CCCC2)cc1 (centres undefined)	2	3	6	-1	22	6	x	x
CN(C)c1nc(N)c([N+](=O)[O-])c(NCc2ccccc2)n1	-4	7.6*	1	-1	8	12	69*	25*
CCOc1ccc(S(=O)(=O)N(CC)CC)cc1NC(=O)CSCc1c(C)noc1C	-1	3	1	0	1	8	x	x
CCOC(=O)CSc1nc(N)c(C#N)cc1C#N	-4	11*	7	-1	-4	0	52*	30*
Nc1ccc2nc(-c3cc(Cl)c(N)c(Cl)c3)[nH]c2c1	6	8.3*	4	1	11	-18	160*	50*
COC(=O)C1(Cc2ccc3c(c2)CCC3)Cc2ccc3c(c2C1=O)CCC3 (centres undefined)	4	-2	9	x	27	x	x	x
NS(=O)(=O)c1ccc(NNC(=O)c2ccccc2)cc1	-16	0	2	0	-8	-9	x	x
COc1cc(/C=N/Nc2nc3ccccc3s2)ccc1OC(=O)c1ccccc1F	4	9.3*	4	6	12	-8	118*	41*
O=C(NC(c1ccc2c(c1)OCO2)c1ccccn1)C1CCN(CCOc2ccccc2)CC1 (centres undefined)	8	-1	-2	x	x	x	x	x
Cc1cc(C)cc(C(=O)NCC(=O)N2CCN(C(c3ccccc3)c3ccccc3)CC2)c1	-5	2	9	-2	2	-4	x	x
Nc1nc(N)c2cc([N+](=O)[O-])ccc2n1	11	5	1	x	-1	x	x	x
Brc1c(-c2ccccc2)nc2n1Cc1ccccc1-2	18	4	-2	-2	0	-30	x	x
O=C(NCc1ccco1)c1cc(-c2cccs2)on1	5	26*	0	-4	18	-23	150*	56*
COc1ccc(-c2cn3cc(C)ccc3n2)cc1OC	2	3	1	9	1	-7	x	x
N#CCCN1CCN(C(=S)c2ccc(-c3cccc(Cl)c3)o2)CC1	5	8.6*	-9	2	29	-26	74*	31*
Cc1ccccc1CCN(C(=O)c1csnn1)C(C(=O)NC1CCCC1)c1ccncc1 (centres undefined)	3	14*	1	1	6	4	19	7
CCOC(=O)/C(=N\Nc1ccc(Cl)cc1)c1csc(Nc2ccccc2)n1	10	8.0*	4	1	5	5	34*	24*
COC(=O)c1sccc1NC(=O)COc1ccccc1Cl	7	7.9*	4	-4	-4	-16	81*	29*

High-throughput results deposited in PubChem by several laboratories.
